Experimental data reported in ChEMBL document CHEMBL3392999 (J Med Chem, 2014).
The source made the active and inactive calls. The calls are words filed in the database; no cut-off is given here.

Assays:
[1] = tested on: HT-29; experiment: Cytotoxicity against human HT-29 cells after 3 days by MTT assay; type: functional, cell-based; settings: HT-29, 72 h
In short: (§1)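 HT-29, MCF-7 and HEK293 cells were grown in DMEM (1 g/L glucose, 2 mM glutamine, antibiotics, amphotericin, 10% FBS). Serial dilutions of compound in DMSO were added to 5 x 10^3 cells/well for 3 days at 37 °C, 5% CO2. MTT was then added for 4 h, formazan was dissolved in 0.04 N HCl/2-propanol and read at 550 nm, in triplicate. IC50 is the 50% growth inhibition. The ratios are HEK293 IC50 over HT-29 or MCF-7 IC50.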

[2] = tested on: HEK293; experiment: Cytotoxicity against human HEK293 cells after 3 days by MTT assay; type: cell-based; settings: HEK293, 72 h; in short: as §1
[3] = Depolymerization of microtubule cytoskeleton in human A549 cells at 50 nM after 24 hrs by hoechst 33342-based fluorescence microscopy; type: cell-based
In short: (§2)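 A549 cells grown overnight on 12 mm round coverslips, then 24 h with compound or DMSO vehicle. Cells permeabilized with Triton X100 and fixed in 3.7% formaldehyde. Microtubules stained with DM1A α-tubulin monoclonal antibody, DNA with Hoechst 33342. Examined by epifluorescence microscopy with cooled CCD imaging; mitotic spindles inspected.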

[4] = Depolymerization of microtubule cytoskeleton in human A549 cells assessed as DNA forming a ball without microtubules at 50 nM after 24 hrs by hoechst 33342-based fluorescence microscopy; type: cell-based; in short: as §2
[5] = Depolymerization of microtubule cytoskeleton in human A549 cells assessed as aberrant mitosis at 50 nM after 24 hrs by hoechst 33342-based fluorescence microscopy; type: cell-based; in short: as §2
[6] = tested on: A549; experiment: Cell cycle arrest at G2/M phase in human A549 cells at 50 nM after 20 hrs; type: functional, cell-based
In short: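 A549 human lung carcinoma cells in RPMI 1640 with 10% FCS, glutamine and antibiotics, exposed for 20 h to compound or DMSO vehicle. Cells were fixed, RNase-treated and stained with propidium iodide. DNA content was measured by flow cytometry to give G2/M fraction.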

[7] = Cytotoxicity against human A2780AD cells after 24 hrs by MTT assay; type: functional, cell-based; settings: A2780 ADR
In short: (§3)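 Ovarian carcinoma A2780 and its P-glycoprotein-overexpressing MDR subline A2780AD were cultured in RPMI 1640 with 10% FCS, glutamine, antibiotics and 0.25 units/mL bovine insulin. Cytotoxicity was measured by a modified MTT assay. IC50 is 50% growth inhibition, averaged over three measurements. The resistance factor is A2780AD IC50 divided by A2780 IC50.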

[8] = tested on: MCF7; experiment: Cytotoxicity against human MCF7 cells after 3 days by MTT assay; type: functional, cell-based; settings: MCF7, 72 h; in short: as §1
[9] = Selectivity ratio of IC50 for human HEK293 cells to IC50 for human HT29 cells; type: ADME, cell-based; settings: HEK293 cells versus HT29 cells, read-out: Ratio IC50; in short: as §1
[10] = Selectivity ratio of IC50 for human HEK293 cells to IC50 for human MCF7 cells; type: ADME, cell-based; settings: HEK293 cells versus MCF7 cells, read-out: Ratio IC50; in short: as §1
[11] = target: T1, Tubulin (Homo sapiens) (UniProt P68371+Q9H4B7+P0DPH7+P68366+Q13509+Q71U36+P04350+Q3ZCM7+P07437+P68363+Q9BQE3+Q6PEY2+Q13885+Q9BVA1+Q9BUF5); experiment: Inhibition of purified tubulin (unknown origin) assessed as critical concentration of tubulin required to produce assembly at 25 uM after 30 mins by spectrophotometry; type: protein-complex assay
In short: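 Calf-brain tubulin (20 µM) was incubated 30 min at 37 °C in glycerol assembly buffer (3.4 M glycerol, 10 mM sodium phosphate, 1 mM EGTA, 1 mM GTP, pH 6.5) with ligand at varying concentrations or DMSO vehicle. The critical concentration for assembly was then calculated from the processed samples. Values are averages of replicate measurements.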

[12] = tested on: A2780; experiment: Cytotoxicity against human A2780 cells after 24 hrs by MTT assay; type: functional, cell-based; settings: A2780, 24 h
[13] = Resistance factor, ratio of IC50 for human A2780AD cells to IC50 for human A2780 cells; type: functional, A2780 ADR; in short: as §3
[14] = Depolymerization of microtubule cytoskeleton in human A549 cells at 1 uM after 24 hrs by hoechst 33342-based fluorescence microscopy; type: cell-based
In short: (§4)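 A549 cells were cultured overnight on 12 mm round coverslips, then incubated 24 h with ligand or DMSO vehicle. Cells were permeabilized with Triton X-100 and fixed with 3.7% formaldehyde. Microtubules were stained with DM1A anti-α-tubulin monoclonal antibody and DNA with Hoechst 33342, then examined by epifluorescence microscopy with a cooled CCD camera.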

[15] = tested on: A549; experiment: Cell cycle arrest at G2/M phase in human A549 cells at 5 to 10 uM after 20 hrs; type: functional
In short: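 A549 cells (RPMI 1640, 10% FCS, glutamine, antibiotics) were exposed to ligand or DMSO vehicle for 20 h. They were then fixed, RNase-treated and stained with propidium iodide. DNA content was measured by flow cytometry, and G2/M accumulation was read at the lowest concentration giving maximal arrest.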

[16] = target: T1, Tubulin (Homo sapiens); experiment: Inhibition of purified tubulin (unknown origin) assessed as concentration of compound in dichloromethane solvent at 30 uM after 1 hr; type: protein-complex assay
In short: (§5)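 In one set, mixtures stood 1 h at 37 °C and were extracted with dichloromethane. In another, microtubules were allowed to assemble and were ultracentrifuged, and the supernatant and pellet were extracted separately. Ligand in each extract was quantified against a 30 µM tubulin-free reference.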

[17] = target: T1, Tubulin (Homo sapiens); experiment: Inhibition of purified tubulin (unknown origin) assessed as concentration of compound in supernatant solution at 30 uM after 1 hr; type: protein-complex assay; in short: as §5
[18] = target: T1, Tubulin (Homo sapiens); experiment: Inhibition of purified tubulin (unknown origin) assessed as concentration of compound in pellet solution at 30 uM after 1 hr; type: protein-complex assay; in short: as §5
[19] = Depolymerization of microtubule cytoskeleton in human A549 cells assessed as DNA forming a ball without microtubules at 5 uM after 24 hrs by hoechst 33342-based fluorescence microscopy; type: cell-based; in short: as §4
[20] = Depolymerization of microtubule cytoskeleton in human A549 cells assessed as DNA forming a ball without microtubules at 10 uM after 24 hrs by hoechst 33342-based fluorescence microscopy; type: cell-based; in short: as §4
[21] = Depolymerization of microtubule cytoskeleton in human A549 cells assessed as aberrant mitosis at 5 uM after 24 hrs by hoechst 33342-based fluorescence microscopy; type: cell-based; in short: as §4
[22] = Depolymerization of microtubule cytoskeleton in human A549 cells assessed as aberrant mitosis at 10 uM after 24 hrs by hoechst 33342-based fluorescence microscopy; type: cell-based; in short: as §4
[23] = Depolymerization of microtubule cytoskeleton in human A549 cells at 5 uM after 24 hrs by hoechst 33342-based fluorescence microscopy; type: cell-based; in short: as §4

SMILES	IC50 [1] [µM]	IC50 [2] [µM]	IC50 [7] [µM]	IC50 [8] [µM]	selectivity ratio [9]	selectivity ratio [10]	Activity [11] [µM]	further results
COc1cc2c(c(OC)c1OC)-c1ccc(OC)c(=O)cc1[C@@H](NC(C)=O)CC2 [COLCHICINE]	0.05	0.005	0.306					Activity [3]: Active; Activity [4]: Active; Activity [5]: Active; Activity [6]: Active
COc1cc2c(c(OC)c1OC)-c1ccc(OC)c(=O)cc1[C@@H](NC(=O)CCCCCCCCCCCCCCC(=O)OCCCCC[C@H]1CC=CC(=O)O1)CC2	30	0.5		0.5	< 0.1	1		
COc1cc2c(c(OC)c1OC)-c1ccc(OC)c(=O)cc1[C@@H](NC(=O)CCCC(=O)OCCCCC[C@H]1CC=CC(=O)O1)CC2	65	0.4		19	< 0.1	< 0.1		
CC(=O)O[C@@]12CO[C@@H]1C[C@H](O)[C@@]1(C)C(=O)[C@H](O)C3=C(C)[C@@H](OC(=O)[C@H](O)[C@@H](NC(=O)OC(C)(C)C)c4ccccc4)C[C@@](O)([C@@H](OC(=O)c4ccccc4)[C@H]21)C3(C)C							0.9	
COc1cc2c(c(OC)c1OC)-c1ccc(OC)c(=O)cc1[C@@H](NC(=O)CCCCCCC(=O)OCCCCC[C@@H]1CC=CC(=O)O1)CC2	20	33		0.29	1.6	> 100		
COc1cc2c(c(OC)c1OC)-c1ccc(OC)c(=O)cc1[C@@H](NC(=O)CCCCCCC(=O)OCCCCC[C@H]1CC=CC(=O)O1)CC2	40	0.7		12	< 0.1	< 0.1		
C/C=C/C[C@H](C)[C@@H](OC)[C@@H](C)[C@H](O)C[C@H]1OC(=O)C=C[C@H]1CC [PIRONETIN]			0.025		2.6	2.8	> 15	IC50 [12]: 0.008 µM; Ratio IC50 [13]: 3
COc1cc2c(c(OC)c1OC)-c1ccc(OC)c(=O)cc1[C@@H](NC(=O)CCCC(=O)OCCCCC[C@@H]1CC=CC(=O)O1)CC2	21	6	59	0.7	0.3	8.7	6.6	Activity [14]: Active; Activity [15]: >80%; IC50 [12]: 0.5 µM; Ratio IC50 [13]: 118; Activity [16]: 21.7 µM; Activity [17]: 18.1 µM; Activity [18]: 5.7 µM; Activity [19]: Active; Activity [20]: Active; Activity [21]: Active; Activity [22]: Active
COc1cc2c(c(OC)c1OC)-c1ccc(OC)c(=O)cc1[C@@H](NC(=O)CCCCCCCCCCC(=O)OCCCCC[C@H]1CC=CC(=O)O1)CC2	40	24		0.3	0.6	80		
COc1cc2c(c(OC)c1OC)-c1ccc(OC)c(=O)cc1[C@@H](NC(=O)CCCCCCCCCCCCCCC(=O)OCCCCC[C@@H]1CC=CC(=O)O1)CC2	8	0.44		0.6	< 0.1	0.7		
COc1cc2c(c(OC)c1OC)-c1ccc(OC)c(=O)cc1[C@@H](NC(=O)CCCCCCCCCCC(=O)OCCCCC[C@@H]1CC=CC(=O)O1)CC2	18	1.4	26.5	0.33	< 0.1	4.2	6.3	Activity [23]: Active; Activity [15]: >80%; IC50 [12]: 0.24 µM; Ratio IC50 [13]: 110; Activity [16]: 6.9 µM; Activity [17]: 2 µM; Activity [18]: 5.7 µM; Activity [19]: Active; Activity [20]: Active; Activity [21]: Active; Activity [22]: Active
